Data on two molecules can be found in ChEMBL document CHEMBL5260793, “Novel pyrazolo[3,4-d]pyrimidine with 4-(1H-benzimidazol-2-yl)-phenylamine as broad spectrum anticancer agents: Synthesis, cell based assay, topoisomerase inhibition, DNA intercalation and bovine serum albumin studies” (Eur J Med Chem, 2017).

As a reminder, the GI50 is the concentration at which growth is held to half of that of the control. As a reminder, the TGI is the concentration giving total growth inhibition.

Test [1] deals with Panel melanoma (Carcinoma cell lines). Briefly: Anticancer activity against human Panel melanoma (Carcinoma cell lines) assessed as cell growth inhibition incubated for 48 hrs by Sulphorhodamine B assay. Format: functional. In short, it runs like this: (§1)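 NCI-60 five-dose screen. Cells in RPMI 1640 with 5% FBS and 2 mM L-glutamine were plated at 5,000–40,000 cells/well and held 24 h before dosing. Compounds came from DMSO stocks and were given at five concentrations (10-fold or ½-log dilutions) for 48 h at 37 °C. Adherent cells were TCA-fixed and stained with SRB; A515 was read. GI50 was set from growth = 50% and TGI from Ti = Tz, using Tz/C/Ti.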
Background: The SRB assay estimates cell density from bound dye.

For test [2], the system named is Calf thymus DNA. Put plainly: Binding affinity to calf thymus DNA assessed as hypochromicity at pH 7.4 at 10 uM by UV-vis absorption spectroscopy. The class given is nucleic-acid assay. The following applies: Bos taurus. In short, it runs like this:
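Absorption titration at 300 K in a 1 cm cell, background subtracted. Compound was fixed (10 μM per legend; 20 μM in methods) with ct-DNA added up to 15–20 μM in 10 mM phosphate buffer, pH 7.4 (A260/A280 1.82). A buffer-addition control was run. K was taken from the 1/(Af−Aobs) vs 1/[DNA] fit.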

Test [3] deals with Panel colon (Carcinoma cell lines). Put plainly: Anticancer activity against human Panel colon (Carcinoma cell lines) assessed as cell growth inhibition incubated for 48 hrs by Sulphorhodamine B assay. The class given is functional. Summed up:
as §1

Test [4] has as its system Panel renal (Carcinoma cell lines). Put plainly: Anticancer activity against human Panel renal (Carcinoma cell lines) assessed as cell growth inhibition incubated for 48 hrs by Sulphorhodamine B assay. Format: functional. Summed up:
as §1

For test [5], the system named is Panel melanoma (Carcinoma cell lines). Briefly: Anticancer activity against human Panel melanoma (Carcinoma cell lines) assessed as lethality incubated for 48 hrs by Sulphorhodamine B assay. The class given is functional.
For test [6], the system named is Panel breast (Carcinoma cell lines). Briefly: Anticancer activity against human Panel breast (Carcinoma cell lines) assessed as cell growth inhibition incubated for 48 hrs by Sulphorhodamine B assay. The class given is functional. In short, it runs like this:
as §1

Test [7] deals with Calf thymus DNA. Put plainly: Displacement of Ethidium bromide from calf thymus DNA/EtBr complex assessed as decrease in fluorescent intensity by fluorescence based EtBr-displacement assay. The class given is nucleic-acid assay. The following applies: Bos taurus. In short, it runs like this:
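ct-DNA (0–20 μM) was pre-mixed with ethidium bromide, diluted from a 1 mM stock. Compound was then added in 2 μM steps up to 50 μM, with mixing after each addition. Emission was recorded with excitation at 480 nm.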

Test [8] relates to Panel melanoma (Carcinoma cell lines). Briefly: Anticancer activity against human Panel melanoma (Carcinoma cell lines) assessed as total growth inhibition incubated for 48 hrs by Sulphorhodamine B assay. Format: functional. In short, it runs like this: as §1
Test [9] has as its system Panel ovarian (Carcinoma cell lines). Briefly: Anticancer activity against human Panel ovarian (Carcinoma cell lines) assessed as cell growth inhibition incubated for 48 hrs by Sulphorhodamine B assay. The class given is functional. Summed up:
as §1

Test [10] relates to Panel CNS (Carcinoma cell lines). Put plainly: Anticancer activity against human Panel CNS (Carcinoma cell lines) assessed as lethality incubated for 48 hrs by Sulphorhodamine B assay. The class given is functional.
Test [11] deals with Panel ovarian (Carcinoma cell lines). Briefly: Anticancer activity against human Panel ovarian (Carcinoma cell lines) assessed as total growth inhibition incubated for 48 hrs by Sulphorhodamine B assay. The class given is functional.
In test [12] the test system is Panel CNS (Carcinoma cell lines). Briefly: Anticancer activity against human Panel CNS (Carcinoma cell lines) assessed as total growth inhibition incubated for 48 hrs by Sulphorhodamine B assay. The class given is functional. Summed up:
as §1

Test [13] has as its system Calf thymus DNA. Briefly: Binding affinity to calf thymus DNA assessed as decrease in maximum emission wavelength at pH 7.4 at 10 uM by fluorescence spectroscopy. Format: nucleic-acid assay. The following applies: Bos taurus. In short, it runs like this: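 Compound was held constant (10 μM per legend; 20 μM in methods) and titrated with ct-DNA (0–20 μM) in 10 mM phosphate buffer, pH 7.4. Emission spectra were excited at 300 nm, with a buffer-only control. Binding constant came from a Benesi–Hildebrand plot.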

The source made the active and inactive calls. The calls are words filed in the database; no cut-off is given here.

Consider `OCCN1CCN(c2nc(Nc3ccc(-c4nc5ccccc5[nH]4)cc3)c3cn[nH]c3n2)CC1`, for which the GI50 stood at 1.81 µM in test [1]; 0.72 µM in test [3]; 1.76 µM in test [4]; 1.8 µM in [6]; 1.84 µM in test [9]. For the same molecule, the result in the test with Calf thymus DNA [2], in the test on Calf thymus DNA [7] and in the test with Calf thymus DNA [13] was Active. In addition, the LC50 (lethal concentration 50) in test [5] was 5.83 µM. For the same molecule, the total growth inhibition concentration (TGI) in [8] was found to be 3.41 µM; in [11] it was 3.59 µM; in test [12], 3.26 µM. Besides, the LC50 (concentration killing 50% of cells) in test [10] is 5.72 µM.

Regarding `Fc1ccc(Nc2nc(Nc3ccc(-c4nc5ccccc5[nH]4)cc3)c3cn[nH]c3n2)cc1`, the 50% growth inhibitory concentration (GI50) in test [1] worked out at 2.8 µM; in [3], 1.78 µM; in [4] it was 1.84 µM; in test [6], 1.99 µM; in [9], 2.49 µM. The outcome in the test on Calf thymus DNA [2], with Calf thymus DNA [7] and with Calf thymus DNA [13] was Active. Besides, in [5], the LC50 (lethal concentration 50) was found to be 6.92 µM. Moreover, the results for the total growth inhibition concentration (TGI) in [8], in test [11] and in test [12] were 3.74 µM, 6.77 µM and 5.08 µM, respectively. Moreover, in test [10], the LC50 (concentration killing 50% of cells) is 20.4 µM.
